Source: ChEMBL document CHEMBL1649231, “In vitro activities of panduratin A against clinical Staphylococcus strains” (2009)
In brackets after ≈: the same amount, converted by molar mass.

How the values were obtained:
Type in all cases: functional
Staphylococcus aureus [1] = assay: Antimicrobial activity against methicillin-resistant Staphylococcus aureus after 24 hrs by broth microdilution method
Summary of the method: (§1)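 Clinical isolates came from blood, body fluids, genital secretions, pus or sputum, identified conventionally or by Vitek. MICs were run by CLSI M7-A6 broth microdilution in Mueller-Hinton broth with 5 × 10^5 CFU/ml inoculum. Agents were twofold serially diluted, starting from 10% DMSO. Drug-free and uninoculated controls were included. Plates were incubated aerobically at 37°C for 24 h; MIC is the lowest concentration giving no visible growth.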

Staphylococcus aureus [2] = assay: Antimicrobial activity against methicillin-susceptible Staphylococcus aureus after 24 hrs by broth microdilution method; summary of the method: as §1
Staphylococcus simulans [3] = assay: Antimicrobial activity against methicillin-resistant coagulase-negative Staphylococcus simulans assessed as susceptible isolates after 24 hrs by broth microdilution method
Staphylococcus simulans [4] = assay: Antimicrobial activity against methicillin-resistant coagulase-negative Staphylococcus simulans after 24 hrs by broth microdilution method; summary of the method: as §1
[5] = tested on: Staphylococcus haemolyticus; assay: Bactericidal activity against methicillin-resistant coagulase-negative Staphylococcus haemolyticus after 24 hrs by plate counting method
[6] = tested on: Staphylococcus haemolyticus; assay: Antimicrobial activity against methicillin-resistant coagulase-negative Staphylococcus haemolyticus assessed as resistant isolates after 24 hrs by broth microdilution method
[7] = tested on: Staphylococcus haemolyticus; assay: Antimicrobial activity against methicillin-resistant coagulase-negative Staphylococcus haemolyticus after 24 hrs by broth microdilution method; summary of the method: as §1
[8] = tested on: Staphylococcus epidermidis; assay: Bactericidal activity against methicillin-resistant coagulase-negative Staphylococcus epidermidis after 24 hrs by plate counting method
[9] = tested on: Staphylococcus epidermidis; assay: Antimicrobial activity against methicillin-resistant coagulase-negative Staphylococcus epidermidis assessed as resistant isolates after 24 hrs by broth microdilution method
[10] = tested on: Staphylococcus epidermidis; assay: Antimicrobial activity against methicillin-resistant coagulase-negative Staphylococcus epidermidis assessed as susceptible isolates after 24 hrs by broth microdilution method
Staphylococcus hominis [11] = assay: Bactericidal activity against methicillin-resistant coagulase-negative Staphylococcus hominis after 24 hrs by plate counting method
Staphylococcus hominis [12] = assay: Antimicrobial activity against methicillin-resistant coagulase-negative Staphylococcus hominis assessed as resistant isolates after 24 hrs by broth microdilution method
Staphylococcus aureus [13] = assay: Bactericidal activity against methicillin-susceptible Staphylococcus aureus after 24 hrs by plate counting method
Summary of the method: (§2)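 Clinical staphylococcal isolates from patient body fluids, blood, genital secretions, pus or sputum; species by conventional methods or Vitek. Twofold dilutions in Mueller-Hinton broth, inoculum 5 × 10^5 CFU/ml, 37°C aerobic 24 h (CLSI M7-A6 microdilution). About 100 μl from each well without visible growth spread on MHA; 37°C 24 h. MBC = lowest concentration giving no growth on agar.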

Staphylococcus aureus [14] = assay: Antimicrobial activity against methicillin-susceptible Staphylococcus aureus assessed as resistant isolates after 24 hrs by broth microdilution method
Staphylococcus aureus [15] = assay: Antimicrobial activity against methicillin-susceptible Staphylococcus aureus assessed as susceptible isolates after 24 hrs by broth microdilution method
Staphylococcus aureus [16] = assay: Antimicrobial activity against methicillin-resistant Staphylococcus aureus assessed as susceptible isolates after 24 hrs by broth microdilution method
Staphylococcus simulans [17] = assay: Antimicrobial activity against methicillin-resistant coagulase-negative Staphylococcus simulans assessed as resistant isolates after 24 hrs by broth microdilution method
Staphylococcus simulans [18] = assay: Bactericidal activity against methicillin-resistant coagulase-negative Staphylococcus simulans after 24 hrs by plate counting method; summary of the method: as §2
Mammaliicoccus sciuri [19] = assay: Antimicrobial activity against methicillin-resistant coagulase-negative Staphylococcus sciuri assessed as resistant isolates after 24 hrs by broth microdilution method
Mammaliicoccus sciuri [20] = assay: Bactericidal activity against methicillin-resistant coagulase-negative Staphylococcus sciuri after 24 hrs by plate counting method; summary of the method: as §2
Staphylococcus hominis [21] = assay: Antimicrobial activity against methicillin-susceptible coagulase-negative Staphylococcus hominis assessed as susceptible isolates after 24 hrs by broth microdilution method
Staphylococcus hominis [22] = assay: Antimicrobial activity against methicillin-susceptible coagulase-negative Staphylococcus hominis assessed as resistant isolates after 24 hrs by broth microdilution method
Staphylococcus hominis [23] = assay: Bactericidal activity against methicillin-susceptible coagulase-negative Staphylococcus hominis after 24 hrs by plate counting method; summary of the method: as §2
[24] = tested on: Staphylococcus epidermidis; assay: Antimicrobial activity against methicillin-susceptible coagulase-negative Staphylococcus epidermidis after 24 hrs by broth microdilution method; summary of the method: as §1
[25] = tested on: Staphylococcus epidermidis; assay: Antimicrobial activity against methicillin-susceptible coagulase-negative Staphylococcus epidermidis assessed as susceptible isolates after 24 hrs by broth microdilution method
[26] = tested on: Staphylococcus epidermidis; assay: Antimicrobial activity against methicillin-susceptible coagulase-negative Staphylococcus epidermidis assessed as resistant isolates after 24 hrs by broth microdilution method
[27] = tested on: Staphylococcus epidermidis; assay: Bactericidal activity against methicillin-susceptible coagulase-negative Staphylococcus epidermidis after 24 hrs by plate counting method; summary of the method: as §2
Staphylococcus simulans [28] = assay: Antimicrobial activity against methicillin-susceptible coagulase-negative Staphylococcus simulans assessed as susceptible isolates after 24 hrs by broth microdilution method
Summary of the method: (§3)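 Clinical isolates from blood, body fluids, pus, sputum or genital secretions, identified conventionally or by Vitek, were tested alongside ATCC 29213 and ATCC 12228 controls. CLSI M7-A6 broth microdilution in Mueller-Hinton broth used twofold dilutions from a 10% DMSO solution and 5 × 10^5 CFU/ml inoculum. Drug-free and uninoculated wells served as controls; incubation was aerobic at 37°C for 24 h. MIC was the lowest concentration with no visible growth.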

Mammaliicoccus sciuri [29] = assay: Antimicrobial activity against methicillin-susceptible coagulase-negative Staphylococcus sciuri assessed as susceptible isolates after 24 hrs by broth microdilution method; summary of the method: as §3
Mammaliicoccus sciuri [30] = assay: Antimicrobial activity against methicillin-susceptible coagulase-negative Staphylococcus sciuri assessed as resistant isolates after 24 hrs by broth microdilution method
Mammaliicoccus sciuri [31] = assay: Bactericidal activity against methicillin-susceptible coagulase-negative Staphylococcus sciuri after 24 hrs by plate counting method; summary of the method: as §2
Staphylococcus aureus [32] = assay: Antimicrobial activity against methicillin-susceptible Staphylococcus aureus assessed as intermediate resistant isolates after 24 hrs by broth microdilution method
[33] = tested on: Staphylococcus epidermidis; assay: Antimicrobial activity against methicillin-resistant coagulase-negative Staphylococcus epidermidis assessed as intermediate resistant isolates after 24 hrs by broth microdilution method
Staphylococcus simulans [34] = assay: Antimicrobial activity against methicillin-resistant coagulase-negative Staphylococcus simulans assessed as intermediate resistant isolates after 24 hrs by broth microdilution method
Mammaliicoccus sciuri [35] = assay: Antimicrobial activity against methicillin-resistant coagulase-negative Staphylococcus sciuri assessed as intermediate resistant isolates after 24 hrs by broth microdilution method
Staphylococcus hominis [36] = assay: Antimicrobial activity against methicillin-susceptible coagulase-negative Staphylococcus hominis assessed as intermediate resistant isolates after 24 hrs by broth microdilution method; conditions: pooled result: one value given for 5 cell lines, strains, targets or settings
Staphylococcus hominis [37] = assay: Antimicrobial activity against methicillin-resistant coagulase-negative Staphylococcus hominis assessed as intermediate resistant isolates after 24 hrs by broth microdilution method
[38] = Staphylococcus epidermidis, 24 h

## CN(C)[C@@H]1C(O)=C(C(N)=O)C(=O)[C@@]2(O)C(O)=C3C(=O)c4c(O)cccc4[C@@](C)(O)[C@H]3C[C@@H]12 [TETRACYCLINE]
Staphylococcus aureus [1]
  MIC50: 16 µg/mL (≈ 36 µM)
  MIC90: 32 µg/mL (≈ 72 µM)
Staphylococcus aureus [2]
  MIC50: 4 µg/mL (≈ 9 µM)
  MIC90: 8 µg/mL (≈ 18 µM)
Staphylococcus simulans [3]
  Activity: 7%
Staphylococcus simulans [4]
  MIC50: 1 µg/mL (≈ 2.25 µM)
  MIC90: 64 µg/mL (≈ 144 µM)
[5]
  MBC50: 4 µg/mL (≈ 9 µM)
[5]; Staphylococcus haemolyticus, 24 h
  MBC: 0.5 µg/mL (≈ 1.13 µM)
[6]
  Activity: 75%
[7]
  MIC50: 1 µg/mL (≈ 2.25 µM)
  MIC90: 64 µg/mL (≈ 144 µM)
[8]
  MBC50: 4 µg/mL (≈ 9 µM)
[8]; [38]
  MBC: 0.5 µg/mL (≈ 1.13 µM)
[9]
  Activity: 75%
[10]
  Activity: 18%
Staphylococcus hominis [11]
  MBC50: 4 µg/mL (≈ 9 µM)
Staphylococcus hominis [11]; Staphylococcus hominis, 24 h
  MBC: 0.5 µg/mL (≈ 1.13 µM)
Staphylococcus hominis [12]
  Activity: 75%
Staphylococcus aureus [13]
  MBC50: 8 µg/mL (≈ 18 µM)
  MBC90: 32 µg/mL (≈ 72 µM)
Staphylococcus aureus [13]; Staphylococcus aureus, 24 h
  MBC: 1 µg/mL (≈ 2.25 µM)
Staphylococcus aureus [14]
  Activity: 11%
Staphylococcus aureus [15]
  Activity: 70%
Staphylococcus aureus [16]
  Activity: 30%
Staphylococcus simulans [17]
  Activity: 75%
Staphylococcus simulans [18]
  MBC50: 4 µg/mL (≈ 9 µM)
Staphylococcus simulans [18]; Staphylococcus simulans, 24 h
  MBC: 0.5 µg/mL (≈ 1.13 µM)
Mammaliicoccus sciuri [19]
  Activity: 75%
Mammaliicoccus sciuri [20]
  MBC50: 4 µg/mL (≈ 9 µM)
Mammaliicoccus sciuri [20]; Mammaliicoccus sciuri, 24 h
  MBC: 0.5 µg/mL (≈ 1.13 µM)
Staphylococcus hominis [21]
  Activity: 69%
Staphylococcus hominis [22]
  Activity: 12%
Staphylococcus hominis [23]
  MBC50: 8 µg/mL (≈ 18 µM)
  MBC90: 128 µg/mL (≈ 288 µM)
Staphylococcus hominis [23]; Staphylococcus hominis, 24 h
  MBC: 1 µg/mL (≈ 2.25 µM)
[24]
  MIC: 0.5 µg/mL (≈ 1.13 µM)
  MIC50: 0.5 µg/mL (≈ 1.13 µM)
  MIC90: 32 µg/mL (≈ 72 µM)
[25]
  Activity: 69%
[26]
  Activity: 12%
[27]
  MBC50: 8 µg/mL (≈ 18 µM)
  MBC90: 128 µg/mL (≈ 288 µM)
[27]; [38]
  MBC: 1 µg/mL (≈ 2.25 µM)
Staphylococcus simulans [28]
  Activity: 69%
Mammaliicoccus sciuri [29]
  Activity: 69%
Mammaliicoccus sciuri [30]
  Activity: 12%
Mammaliicoccus sciuri [31]
  MBC50: 8 µg/mL (≈ 18 µM)
  MBC90: 128 µg/mL (≈ 288 µM)
Mammaliicoccus sciuri [31]; Mammaliicoccus sciuri, 24 h
  MBC: 1 µg/mL (≈ 2.25 µM)
Staphylococcus aureus [32]
  Activity: 19%
[33]
  Activity: 7%
Staphylococcus simulans [34]
  Activity: 7%
Mammaliicoccus sciuri [35]
  Activity: 7%
Staphylococcus hominis [36]
  Activity: 19%
Staphylococcus hominis [37]
  Activity: 7%

## GENTAMICIN
Staphylococcus aureus [1]
  MIC50: 32 µg/mL
  MIC90: 64 µg/mL
Staphylococcus aureus [2]
  MIC50: 4 µg/mL
  MIC90: 64 µg/mL
Staphylococcus simulans [3]
  Activity: 7%
Staphylococcus simulans [4]
  MIC50: 8 µg/mL
  MIC90: 64 µg/mL
[5]
  MBC: 0.25 µg/mL
  MBC50: 8 µg/mL
  MBC90: 128 µg/mL
[6]
  Activity: 48%
[7]
  MIC50: 8 µg/mL
  MIC90: 64 µg/mL
[8]
  MBC: 0.25 µg/mL
  MBC50: 8 µg/mL
  MBC90: 128 µg/mL
[9]
  Activity: 48%
[10]
  Activity: 45%
Staphylococcus hominis [11]
  MBC: 0.25 µg/mL
  MBC50: 8 µg/mL
  MBC90: 128 µg/mL
Staphylococcus hominis [12]
  Activity: 48%
Staphylococcus aureus [13]
  MBC: 0.5 µg/mL
  MBC50: 8 µg/mL
  MBC90: 128 µg/mL
Staphylococcus aureus [14]
  Activity: 48%
Staphylococcus aureus [15]
  Activity: 52%
Staphylococcus aureus [16]
  Activity: 15%
Staphylococcus simulans [17]
  Activity: 48%
Staphylococcus simulans [18]
  MBC: 0.25 µg/mL
  MBC50: 8 µg/mL
  MBC90: 128 µg/mL
Mammaliicoccus sciuri [19]
  Activity: 48%
Mammaliicoccus sciuri [20]
  MBC: 0.25 µg/mL
  MBC50: 8 µg/mL
  MBC90: 128 µg/mL
Staphylococcus hominis [21]
  Activity: 73%
Staphylococcus hominis [22]
  Activity: 27%
Staphylococcus hominis [23]
  MBC: 0.25 µg/mL
  MBC50: 1 µg/mL
  MBC90: 64 µg/mL
[24]
  MIC50: 0.125 µg/mL
  MIC90: 32 µg/mL
[25]
  Activity: 73%
[26]
  Activity: 27%
[27]
  MBC: 0.25 µg/mL
  MBC50: 1 µg/mL
  MBC90: 64 µg/mL
Staphylococcus simulans [28]
  Activity: 73%
Mammaliicoccus sciuri [29]
  Activity: 73%
Mammaliicoccus sciuri [30]
  Activity: 27%
Mammaliicoccus sciuri [31]
  MBC: 0.25 µg/mL
  MBC50: 1 µg/mL
  MBC90: 64 µg/mL
Staphylococcus aureus [32]
  Activity: 0%
[33]
  Activity: 7%
Staphylococcus simulans [34]
  Activity: 7%
Mammaliicoccus sciuri [35]
  Activity: 7%
Staphylococcus hominis [36]
  Activity: 0%
Staphylococcus hominis [37]
  Activity: 7%
